# Substitutions are numbered along the chain they refer to. Like-named read-outs stand apart in the source and are kept apart here.
# Key:
# [1] = molecular target: T1, mouse Otop1 (mOtop1) channels (Mus musculus, UniProt Q80VM9); type: cell-based; settings: read-out: IC50, inhibition of mOtop1 currents, n = 5-6
# T1 sequence (Q80VM9 1-600): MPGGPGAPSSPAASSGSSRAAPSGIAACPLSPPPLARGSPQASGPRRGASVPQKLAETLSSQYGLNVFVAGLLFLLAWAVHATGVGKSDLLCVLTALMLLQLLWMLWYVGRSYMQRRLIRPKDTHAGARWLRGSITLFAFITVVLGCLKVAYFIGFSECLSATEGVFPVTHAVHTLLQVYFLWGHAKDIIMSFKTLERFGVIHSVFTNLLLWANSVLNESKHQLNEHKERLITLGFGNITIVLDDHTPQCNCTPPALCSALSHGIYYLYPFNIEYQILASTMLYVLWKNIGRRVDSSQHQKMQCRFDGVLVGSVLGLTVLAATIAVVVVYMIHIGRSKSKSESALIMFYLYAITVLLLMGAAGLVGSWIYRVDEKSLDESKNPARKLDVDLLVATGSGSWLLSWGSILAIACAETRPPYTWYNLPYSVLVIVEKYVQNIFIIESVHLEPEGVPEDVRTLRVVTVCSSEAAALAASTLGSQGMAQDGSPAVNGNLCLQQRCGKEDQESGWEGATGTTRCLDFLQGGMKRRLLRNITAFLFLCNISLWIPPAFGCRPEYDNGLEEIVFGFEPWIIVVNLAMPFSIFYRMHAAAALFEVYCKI
# [2] = molecular target: T2, mOtop1/R554A (Mus musculus, UniProt Q80VM9, R554A); assay: patch-clamp, mOtop1 mutant; type: cell-based; settings: 1 mM Zn2+
# T2 sequence (Q80VM9 1-600 R554A): T1 sequence (Q80VM9 1-600) with R554A
# [3] = system: mOtop1 channel; settings: read-out: EC50, activating Otop1 currents; neutral and acidic conditions; cited from earlier work
# [4] = system: HEK293 cells expressing merely pHmScarlet-mTurquise2; assay: live cell intracellular pH imaging; type: cell-based; settings: pH 5.0; nontransfected cells
# Summary of the method: (§1)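 HEK293 cells were electroporated (180 V, 25 ms) with pHmScarlet-mTurquise2, with or without mOtop1, and imaged 24 h later. Cells sat in pH 7.4 solution (mM: 140 KCl, 10 NaCl, 1 MgCl2, 20 HEPES), then were shifted to pH 8.5 (Tris), 6.0 (MES) or 5.0 (HomoPIPES). Test compound was 10 μM in the stimulus solution, with acetic acid pH 5.0 as positive control. FpHmScarlet/FmTurquise2 ratio read every 2 s.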
# [5] = molecular target: T3, mOtop1 channels co-expressed in HEK293 cells (Mus musculus, UniProt Q80VM9); assay: live cell intracellular pH imaging; type: cell-based; settings: pH 5.0; mOtop1 transfected cells
# T3 sequence (Q80VM9 1-600): T1 sequence (Q80VM9 1-600)
# Summary of the method: as §1
# [6] = system: Otop1 channel; settings: cited from earlier work
structure (smiles),measurement,setting,value
[Zn+2] [Zn^2+],IC50,[1]; currents activated by pH 5.5 alone,72 ± 9 µM
same,IC50,[1]; currents activated by pH 5.5 with 10 μM MFaN,58 ± 13 µM
same,effect on mOtop1/R554A currents,[2],significantly inhibited
Cc1ccc(C(C)C)cc1O [carvacrol],EC50,[3],~700 µM
"CC(=O)O [acetic acid, reference compound]","pHi change, positive control",[4],triggered dramatical pHi dropdown
same,"pHi change, positive control",[5],triggered dramatical pHi dropdown
Nc1c(S(=O)(=O)O)cc(Nc2ccc(Nc3nc(Cl)nc(Nc4ccccc4S(=O)(=O)O)n3)c(S(=O)(=O)O)c2)c2c1C(=O)c1ccccc1C2=O [Cibacron Blue 3G-A],action on Otop1,[6],moderate antagonist

# — paper PMC11865470 (Communications Biology, 2025)
